From ChEMBL document CHEMBL1153148, “Addressing species specific metabolism and solubility issues in a quinoline series of oral PDE4 inhibitors” (Bioorg Med Chem Lett, 2010)
Converted amounts (≈) assume the structure as drawn.

How the values were obtained:
[1] = system: Blood; assay: Inhibition of LPS-induced TNFalpha production in human whole blood; type: functional, tissue-based
[2] = Oral bioavailability in cynomolgus monkey; type: ADME, organism-based, Macaca fascicularis; details: in vivo
Outline: (§1)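 Cynomolgus monkey pharmacokinetics after oral dosing as a solution in 10% DMSO, 15% PEG400, 75% water; a second arm used suspension dosing of particle-size-reduced material in 1% methyl cellulose. Values are means of three experiments.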

[3] = Clearance in cynomolgus monkey plasma; type: ADME, organism-based, Macaca fascicularis; outline: as §1
[4] = Half life in cynomolgus monkey; type: ADME, organism-based, Macaca fascicularis; details: in vivo; outline: as §1
[5] = Aqueous solubility of the compound; type: physicochemical
[6] = target: 3',5'-cyclic-AMP phosphodiesterase 4B (Homo sapiens, UniProt Q07343); assay: Inhibition of PDE4B catalytic domain by scintillation proximity assay
Chain of 3',5'-cyclic-AMP phosphodiesterase 4B (Q07343 whole entry, the tested form may be a part): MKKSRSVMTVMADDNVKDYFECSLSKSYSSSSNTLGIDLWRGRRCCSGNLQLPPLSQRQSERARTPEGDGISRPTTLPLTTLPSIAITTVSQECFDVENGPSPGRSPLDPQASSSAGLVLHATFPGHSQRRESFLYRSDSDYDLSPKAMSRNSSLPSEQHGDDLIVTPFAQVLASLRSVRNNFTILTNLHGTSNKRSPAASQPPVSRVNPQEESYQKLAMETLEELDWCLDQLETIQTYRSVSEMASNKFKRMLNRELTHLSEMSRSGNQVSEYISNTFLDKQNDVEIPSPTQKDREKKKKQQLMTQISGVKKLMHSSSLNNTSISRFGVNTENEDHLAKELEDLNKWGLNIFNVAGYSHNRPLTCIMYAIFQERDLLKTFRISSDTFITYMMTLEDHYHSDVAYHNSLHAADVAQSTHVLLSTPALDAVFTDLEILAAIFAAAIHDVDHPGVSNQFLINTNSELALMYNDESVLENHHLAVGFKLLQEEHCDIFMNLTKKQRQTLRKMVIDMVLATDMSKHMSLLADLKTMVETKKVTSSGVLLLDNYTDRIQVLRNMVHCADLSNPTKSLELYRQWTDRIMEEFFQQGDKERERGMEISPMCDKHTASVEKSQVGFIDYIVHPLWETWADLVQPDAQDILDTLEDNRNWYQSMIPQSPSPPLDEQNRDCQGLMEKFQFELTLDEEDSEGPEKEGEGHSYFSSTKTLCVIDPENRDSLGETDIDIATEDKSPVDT
Outline: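 PDE4B catalytic activity inhibition measured by scintillation proximity assay; pIC50 reported as mean of two determinations.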

[7] = Oral bioavailability in rat; type: ADME, organism-based; details: in vivo
[8] = Selectivity for PDE4B over PDE1
[9] = Selectivity for PDE4B over PDE2
[10] = Selectivity for PDE4B over PDE3
[11] = Selectivity for PDE4B over PDE5
[12] = Selectivity for PDE4B over PDE6
[13] = Selectivity for PDE4B over PDE7

| SMILES | IC50 [1] | bioavailability [2] | clearance [3] | half-life [4] | solubility [5] | IC50 [6] | bioavailability [7] | Selectivity ratio [8] | Selectivity ratio [9] | Selectivity ratio [10] | Selectivity ratio [11] | Selectivity ratio [12] | Selectivity ratio [13] |
| --- | --- | --- | --- | --- | --- | --- | --- | --- | --- | --- | --- | --- | --- |
| Cc1cc(S(C)(=O)=O)cc2c(Nc3cccc(C#N)c3)c(C(N)=O)cnc12 | 12.6 nM | 33% | 82 mL/min/kg | 0.8 h | 1 µg/mL (≈ 2.63 µM) |  |  |  |  |  |  |  |  |
| CCn1nccc1NC1=C(C(N)=O)NNc2c(C)cc(S(=O)(=O)CC)cc21 | 10 nM |  |  |  |  | 0.316 nM | 41% |  |  |  |  |  |  |
| Cc1cc(S(C)(=O)=O)cc2c(Nc3cccc(C#N)c3)c(C(N)=O)c(=O)[nH]c12 | 25.1 nM | 52% | 5.9 mL/min/kg | 4.2 h |  | 1 nM |  |  |  |  |  |  |  |
| CS(=O)(=O)c1ccc2c(c1)C(Nc1cncc(Cl)c1)=C(C(N)=O)NN2 | 31.6 nM |  |  |  | 7 µg/mL (≈ 18.4 µM) | 0.794 nM | 66% |  |  |  |  |  |  |
| Cc1cc(S(C)(=O)=O)cc2c1NNC(C(N)=O)=C2Nc1cccc(C#N)c1 | 2.51 nM | 64% | 1.6 mL/min/kg | 7.2 h | 1 µg/mL (≈ 2.61 µM) | < 1 nM | 17% | > 100 | > 100 | > 100 | > 100 | > 100 | > 100 |

Results, then the compound that gave them:

| IC50 [1] | bioavailability [2] | clearance [3] | half-life [4] | solubility [5] | IC50 [6] | bioavailability [7] | Selectivity ratio [8] | Selectivity ratio [9] | Selectivity ratio [10] | Selectivity ratio [11] | Selectivity ratio [12] | Selectivity ratio [13] | SMILES |
| --- | --- | --- | --- | --- | --- | --- | --- | --- | --- | --- | --- | --- | --- |
| 5.01 nM |  |  |  | 37 µg/mL (≈ 98 µM) | < 0.501 nM | 34% |  |  |  |  |  |  | Cc1cc(S(C)(=O)=O)cc2c1NNC(C(N)=O)=C2Nc1cncc(F)c1 |
| 12.6 nM |  |  |  | 1 µg/mL (≈ 2.47 µM) | 0.501 nM | 57% |  |  |  |  |  |  | CC(C)(C)S(=O)(=O)c1ccc2c(c1)C(Nc1cncc(F)c1)=C(C(N)=O)NN2 |
| 158 nM |  |  |  |  | 0.631 nM |  |  |  |  |  |  |  | CS(=O)(=O)c1cc(F)c2c(c1)C(Nc1cncc(F)c1)=C(C(N)=O)NN2 |
| 1.58 nM |  |  |  | 12 µg/mL (≈ 30.5 µM) | 0.0794 nM | 50% |  |  |  |  |  |  | Cc1cc(S(C)(=O)=O)cc2c1NNC(C(N)=O)=C2Nc1cncc(Cl)c1 |
